Results published in ChEMBL document CHEMBL4270565, “Design, synthesis and antimicrobial evaluation of propylene-tethered ciprofloxacin-isatin hybrids” (Eur J Med Chem, 2018).
Values after ≈ are worked out from the molar mass of the structure shown.

What was measured:
[1] = system: Providencia rettgeri; test: Antibacterial activity against Providencia rettgeri ATCC 31052 after 18 to 24 hrs by two-fold serial dilution method; format: functional
Outline: (§1)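 Agar two-fold dilution MIC. Compounds were dissolved in 0.1 N NaOH and water, then serially diluted in melted Mueller-Hinton agar, with top concentrations starting at 128. Plates were inoculated at about 10 cfu and incubated at 35 °C for 18–24 h. MIC was taken as the lowest concentration giving 90% inhibition of growth.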

[2] = system: Morganella morganii; test: Antibacterial activity against Morganella morganii ATCC 25830 after 18 to 24 hrs by two-fold serial dilution method; format: functional; outline: as §1
[3] = system: Proteus mirabilis; test: Antibacterial activity against Proteus mirabilis 13-1 after 18 to 24 hrs by two-fold serial dilution method; format: functional; outline: as §1
[4] = system: Klebsiella pneumoniae; test: Antibacterial activity against extended-spectrum beta-lactamase deficient Klebsiella pneumoniae 15-2 after 18 to 24 hrs by two-fold serial dilution method; format: functional; outline: as §1
[5] = system: Mycobacterium tuberculosis; test: Antimycobacterial activity against Mycobacterium tuberculosis H37Rv after 7 days; format: functional; conditions: 168 h
Outline: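 Rapid direct susceptibility test in 48-well plates. Two-fold dilutions of compound from DMSO stocks were mixed with an equal volume of bacterial suspension. Medium-only wells served as growth controls and water-only wells as no-growth controls. Plates were sealed and held at 37 C in a humid box, and controls were checked at 3 days. MIC (90% growth inhibition) was read visually by high-magnification observation of the cells and re-read at 7 days.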

[6] = system: Proteus vulgaris; test: Antibacterial activity against Proteus vulgaris ATCC 29905 after 18 to 24 hrs by two-fold serial dilution method; format: functional; outline: as §1
[7] = system: Staphylococcus aureus; test: Antibacterial activity against methicillin-sensitive Staphylococcus aureus ATCC 29213 after 18 to 24 hrs by two-fold serial dilution method; format: functional
Outline: (§2)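 Agar two-fold serial dilution in Mueller-Hinton agar. Strains came from the Chinese Center for Disease Control and Prevention. Compounds were dissolved in 0.1 N NaOH and water, then diluted in melted agar to final levels stepping down from 128. Plates were inoculated with bacterial cfu and incubated at 35 C for 18–24 h. MIC is the lowest concentration giving 90% growth inhibition.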

[8] = system: Stenotrophomonas maltophilia; test: Antibacterial activity against Stenotrophomonas maltophilia ATCC 13636 after 18 to 24 hrs by two-fold serial dilution method; format: functional; outline: as §1
[9] = system: Staphylococcus epidermidis; test: Antibacterial activity against methicillin-sensitive Staphylococcus epidermidis ATCC 12228 after 18 to 24 hrs by two-fold serial dilution method; format: functional; outline: as §1
[10] = system: Staphylococcus aureus; test: Antibacterial activity against methicillin-resistant Staphylococcus aureus ATCC 33591 after 18 to 24 hrs by two-fold serial dilution method; format: functional; outline: as §2
[11] = system: Enterococcus faecium; test: Antibacterial activity against Enterococcus faecium 13-7 after 18 to 24 hrs by two-fold serial dilution method; format: functional; outline: as §1
[12] = system: Serratia marcescens; test: Antibacterial activity against Serratia marcescens ATCC 21074 after 18 to 24 hrs by two-fold serial dilution method; format: functional; outline: as §1
[13] = system: Pseudomonas aeruginosa; test: Antibacterial activity against Pseudomonas aeruginosa ATCC 27853 after 18 to 24 hrs by two-fold serial dilution method; format: functional; outline: as §1
[14] = system: Acinetobacter calcoaceticus; test: Antibacterial activity against Acinetobacter calcoaceticus ATCC 19606 after 18 to 24 hrs by two-fold serial dilution method; format: functional; outline: as §1
[15] = system: Staphylococcus epidermidis; test: Antibacterial activity against methicillin-resistant Staphylococcus epidermidis 13-3 after 18 to 24 hrs by two-fold serial dilution method; format: functional; outline: as §2
[16] = system: Enterococcus faecalis; test: Antibacterial activity against Enterococcus faecalis ATCC 51299 after 18 to 24 hrs by two-fold serial dilution method; format: functional; outline: as §1
[17] = system: Escherichia coli; test: Antibacterial activity against extended-spectrum beta-lactamase harboring Escherichia coli ATCC 35218 after 18 to 24 hrs by two-fold serial dilution method; format: functional; outline: as §2
[18] = system: Enterobacter cloacae; test: Antibacterial activity against Enterobacter cloacae ATCC 43560 after 18 to 24 hrs by two-fold serial dilution method; format: functional
[19] = system: Enterococcus faecalis; test: Antibacterial activity against Enterococcus faecalis ATCC 29212 after 18 to 24 hrs by two-fold serial dilution method; format: functional; outline: as §1
[20] = Cytotoxicity against African green monkey Vero cells assessed as reduction in cell viability after 72 hrs by MTT assay; format: cell-based; conditions: chlorocebus sabaeus
Outline: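 VERO cells were kept in MEM with Earle's salts and 10% FBS at 37 °C, 5% CO2. They were seeded in 96-well plates and allowed to recover for 24 h. Cells were then exposed to compounds in DMSO over a series from 1000 down to 4 for 72 h. Viability was read by MTT, and CC50 was calculated by Bliss analysis.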

[21] = system: Klebsiella pneumoniae; test: Antibacterial activity against extended-spectrum beta-lactamase harboring Klebsiella pneumoniae ATCC 700603 after 18 to 24 hrs by two-fold serial dilution method; format: functional; outline: as §2
[22] = system: Citrobacter freundii; test: Antibacterial activity against extended-spectrum beta-lactamase harboring Citrobacter freundii ATCC 43864 after 18 to 24 hrs by two-fold serial dilution method; format: functional; outline: as §2
[23] = system: Enterococcus faecium; test: Antibacterial activity against Enterococcus faecium ATCC 700221 after 18 to 24 hrs by two-fold serial dilution method; format: functional; outline: as §1
[24] = system: Klebsiella aerogenes; test: Antibacterial activity against Enterobacter aerogenes ATCC 13048 after 18 to 24 hrs by two-fold serial dilution method; format: functional; outline: as §1
[25] = system: Escherichia coli; test: Antibacterial activity against extended-spectrum beta-lactamase deficient Escherichia coli ATCC 25922 after 18 to 24 hrs by two-fold serial dilution method; format: functional; outline: as §1
[26] = Tmax in ICR mouse at 50 mg/kg, po administered as single dose by HPLC analysis; format: ADME, organism-based; conditions: in vivo
Outline: (§3)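 Mice (3 per group), fasted overnight, given a single oral dose of 50 mg/kg as a suspension in 0.5% CMC. Jugular vein blood taken at 0.25, 0.5, 1, 2, 4, 6, 8 and 24 h. Serum proteins precipitated with acetonitrile and centrifuged; the dried supernatant was redissolved in acetonitrile for HPLC. PK parameters were derived directly from the concentration–time data.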

[27] = system: Staphylococcus aureus; test: Potency index, ratio of ciprofloxacin MIC90 to compound MIC90 for methicillin-sensitive Staphylococcus aureus ATCC 29213; format: functional
[28] = system: Enterococcus faecalis; test: Potency index, ratio of ciprofloxacin MIC90 to compound MIC90 for Enterococcus faecalis ATCC 29212; format: functional
[29] = system: Enterococcus faecalis; test: Potency index, ratio of levofloxacin MIC90 to compound MIC90 for Enterococcus faecalis ATCC 29212; format: functional
[30] = system: Staphylococcus epidermidis; test: Potency index, ratio of levofloxacin MIC90 to compound MIC90 for methicillin-sensitive Staphylococcus epidermidis ATCC 12228; format: functional
[31] = system: Staphylococcus aureus; test: Potency index, ratio of levofloxacin MIC90 to compound MIC90 for methicillin-sensitive Staphylococcus aureus ATCC 29213; format: functional
[32] = system: Enterococcus faecalis; test: Potency index, ratio of ciprofloxacin MIC90 to compound MIC90 for Enterococcus faecalis ATCC 51299; format: functional
[33] = AUC (0 to infinity) in ICR mouse at 50 mg/kg, po administered as single dose by HPLC analysis; format: ADME, organism-based; parameters: dose 50 mg/kg, route oral, time infinity; conditions: in vivo; outline: as §3
[34] = Elimination half life in ICR mouse at 50 mg/kg, po administered as single dose by HPLC analysis; format: ADME, organism-based; conditions: in vivo, read-out: beta t1/2 (converted)
[35] = Cmax in ICR mouse at 50 mg/kg, po administered as single dose by HPLC analysis; format: ADME, organism-based; parameters: dose 50 mg/kg, route oral; conditions: in vivo; outline: as §3
[36] = system: Staphylococcus epidermidis; test: Potency index, ratio of ciprofloxacin MIC90 to compound MIC90 for methicillin-sensitive Staphylococcus epidermidis ATCC 12228; format: functional
[37] = Half life in mouse microsomes; format: ADME, Microsome
[38] = system: Enterococcus faecalis; test: Potency index, ratio of levofloxacin MIC90 to compound MIC90 for Enterococcus faecalis ATCC 51299; format: functional

Row | SMILES | MIC90 [1] [µg/mL] | MIC90 [2] [µg/mL] | MIC90 [3] [µg/mL] | MIC90 [4] [µg/mL] | MIC90 [5] [µg/mL] | MIC90 [6] [µg/mL] | MIC90 [7] [µg/mL] | MIC90 [8] [µg/mL] | MIC90 [9] [µg/mL] | MIC90 [10] [µg/mL] | MIC90 [11] [µg/mL] | MIC90 [12] [µg/mL] | MIC90 [13] [µg/mL] | MIC90 [14] [µg/mL] | MIC90 [15] [µg/mL] | MIC90 [16] [µg/mL] | MIC90 [17] [µg/mL] | MIC90 [18] [µg/mL] | MIC90 [19] [µg/mL] | CC50 at 72 h [20] [µg/mL] | other results
1 | CCO/N=C1\C(=O)N(CCCN2CCN(c3cc4c(cc3F)c(=O)c(C(=O)OCCCN3C(=O)/C(=N/OCC)c5ccccc53)cn4C3CC3)CC2)c2ccccc21 | 128 (≈ 162 µM) | 64 (≈ 80.8 µM) | 64 (≈ 80.8 µM) | 64 (≈ 80.8 µM) | 25 (≈ 31.6 µM) | 128 (≈ 162 µM) | 128 (≈ 162 µM) | > 128 | 64 (≈ 80.8 µM) | > 128 | > 128 | > 128 | 64 (≈ 80.8 µM) | > 128 | 128 (≈ 162 µM) | > 128 | 32 (≈ 40.4 µM) | 64 (≈ 80.8 µM) | 64 (≈ 80.8 µM) | 32 (≈ 40.4 µM) | MIC90 [21]: 64 µg/mL (≈ 80.8 µM); MIC90 [22]: 128 µg/mL (≈ 162 µM); MIC90 [23]: > 128 µg/mL; MIC90 [24]: 64 µg/mL (≈ 80.8 µM); MIC90 [25]: 8 µg/mL (≈ 10.1 µM)
2 | CO/N=C1\C(=O)N(CCCN2CCN(c3cc4c(cc3F)c(=O)c(C(=O)O)cn4C3CC3)CC2)c2ccc(C)cc21 | ≤ 0.03 | ≤ 0.03 | ≤ 0.03 | ≤ 0.03 | 0.78 (≈ 1.39 µM) | ≤ 0.03 | 0.06 (≈ 0.107 µM) | ≤ 0.03 | 0.06 (≈ 0.107 µM) | 0.06 (≈ 0.107 µM) | 8 (≈ 14.2 µM) | 0.06 (≈ 0.107 µM) | 0.5 (≈ 0.89 µM) | 0.25 (≈ 0.445 µM) | 1 (≈ 1.78 µM) | 0.5 (≈ 0.89 µM) | ≤ 0.03 | ≤ 0.03 | 0.5 (≈ 0.89 µM) | 256 (≈ 456 µM) | Tmax [26]: 1.2 h; Ratio [27]: 2 - 64; Ratio [28]: 2 - 64; Ratio [29]: 2 - 64; Ratio [30]: 2 - 64; Ratio [31]: 2 - 64; Ratio [32]: 2 - 64; AUC(0-inf) [33]: 2860 ng·h/mL; half-life [34]: 3.3 h; Cmax [35]: 832 ng/mL; MIC90 [21]: 0.25 µg/mL (≈ 0.445 µM); MIC90 [22]: ≤ 0.03 µg/mL; MIC90 [23]: 2 µg/mL (≈ 3.56 µM); Ratio [36]: 2 - 64; MIC90 [24]: ≤ 0.03 µg/mL; half-life [37]: 0.283 h; MIC90 [25]: ≤ 0.03 µg/mL; Ratio [38]: 2 - 64
